From ChEMBL document CHEMBL2146419, “Effects of polyphenol compounds on influenza A virus replication and definition of their mechanism of action” (Bioorg Med Chem, 2012) come the findings set out here.

Series [1] has as its system MDCK. Briefly: Cytotoxicity against dog MDCK cells assessed as modification of cell multiplication rate incubated for 24 hrs followed by compound wash out measured after 24 hrs by cell counting analysis. The class given is cell-based, Canis lupus familiaris. A digest of the protocol: (§1)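 Confluent MDCK monolayers plated at 2×10^5/ml were treated after 24 h with compound at 5–40 μg/ml and incubated a further 24 h. Assessed by microscopic examination of morphology, Trypan blue exclusion for viability, and cell counts for multiplication rate.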

In series [2] the test system is MDCK. As to the kind of experiment: Cytotoxicity against dog MDCK cells assessed as loss of cell viability incubated for 24 hrs followed by compound wash out measured after 24 hrs by trypan blue exclusion assay. It counts as cell-based, Canis lupus familiaris. The procedure, abridged:
as §1

The subject of series [3] is MDCK. Briefly: Cytotoxicity against dog MDCK cells assessed as morphological alterations incubated for 24 hrs followed by compound wash out measured after 24 hrs by microscopic analysis. It counts as cell-based, Canis lupus familiaris. The procedure, abridged:
as §1

For series [4], the system named is MDCK. Briefly: Cytotoxicity against dog MDCK cells assessed as morphological alterations at 40 ug/mL incubated for 24 hrs followed by compound wash out measured after 24 hrs by microscopic analysis. The class given is cell-based, Canis lupus familiaris. The procedure, abridged: as §1
Series [5] concerns Influenza A virus. Briefly: Antiviral activity against Influenza virus A/Puerto Rico/8/34 H1N1 infected in dog MDCK cells incubated at 1 hr post-infection measured after 24 hrs by hemagglutininating unit assay. It counts as functional, organism-based. As to conditions: A/Puerto Rico/8/1934(H1N1). The procedure, abridged:
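MDCK cells infected with PR8; 1 h after adsorption they were washed, and compound (5–20 μg/ml) or DMSO was added and kept on throughout. Virus released into the supernatant was titrated by HAU assay 24 h p.i. Yield is a percentage of control infected cells given 0.02% DMSO. Means of four experiments, each in duplicate.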

As to `O=C1/C(=C/c2ccc(O)c(O)c2)CCC/C1=C\c1ccc(O)c(O)c1`, the Activity entry in series [1], in series [2] and in series [3] was “Dose-dependent effect” each time.

As to `CCOC(=O)C1C/C(=C\c2ccc(O)c(O)c2)C(=O)/C(=C/c2ccc(O)c(O)c2)C1` (stereo unspecified), the Activity entry in series [1], in series [2] and in series [3] was “Dose-dependent effect” throughout.

`O=C(/C=C/c1ccc(O)c(O)c1)c1ccc(O)cc1O` [BUTEIN]: the Activity entry in series [1], in series [2] and in series [3] was “Dose-dependent effect” throughout.

Turning to `O=C(/C=C/c1ccc(O)c(O)c1)/C=C/c1ccc(O)c(O)c1`, the Activity entry in series [1], in series [2] and in series [3] was “Dose-dependent effect” each time.

Regarding `O=C(/C=C/c1ccc(O)c(O)c1)c1ccc(O)cc1`, the Activity result in series [1], in series [2] and in series [3] was “Dose-dependent effect” in each case.

Take `O=C(/C=C/c1cc(O)cc(O)c1)c1ccc(O)cc1`: the Activity entry in series [1], in series [2] and in series [3] was “Dose-dependent effect” throughout.

On to `O=C(/C=C/c1ccc(O)cc1)c1cc(O)cc(O)c1`, for which the Activity entry in series [1] is “Non-toxic”; in series [2], “Non-toxic”; in series [4], “Toxic”; in series [5] it was “Dose-dependent effect”; in series [3] it was “Non-toxic”.

On to `O=C(/C=C/c1ccc(O)c(O)c1)c1ccccc1`, for which the Activity entry in series [1], in series [2] and in series [3] was “Dose-dependent effect” throughout.

For the compound `COc1ccc(/C=C/C(=O)c2ccc(O)cc2O)cc1`, the Activity result in series [1], in series [2] and in series [3] was “Dose-dependent effect” each time.

With `CCCN1C/C(=C\c2ccc(O)c(O)c2)C(=O)/C(=C/c2ccc(O)c(O)c2)C1`, the Activity entry in series [1], in series [2] and in series [3] was “Dose-dependent effect” each time.

With `Nc1cccc(C(=O)/C=C/c2ccc(O)c(O)c2)c1`, the Activity result in series [1], in series [2] and in series [3] was “Dose-dependent effect” throughout.

With `COc1ccc(C(=O)/C=C/c2ccc(F)cc2)c(O)c1`, the Activity entry in series [1], in series [2] and in series [3] was “Dose-dependent effect” in each case.

Regarding `O=C(/C=C/c1ccc(Cl)cc1)c1ccccc1O`, the Activity result in series [1] is “Non-toxic”; in series [2] it was “Non-toxic”; in series [4], “Toxic”; in series [5], “Dose-dependent effect”; in series [3], “Non-toxic”.

With `Cc1ccc(/C=C/C(=O)c2ccc(O)cc2O)cc1`, the Activity result in series [1], in series [2] and in series [3] was “Dose-dependent effect” in each case.
